Measurements collected from several papers.
Compare with care: the assays were run in different laboratories.
Medium: plasma

C[C@H]1Oc2cc(cnc2N)-c2c(nn(C)c2C#N)CN(C)C(=O)c2ccc(F)cc21 — Tmax (male Sprague-Dawley rat; oral; 50 mg/kg; single dose): 11.4 h
CCCc1nc2c(C)cc(-c3nc4ccccc4n3C)cc2n1Cc1ccc(-c2ccccc2C(=O)O)cc1 — Tmax (male Sprague-Dawley rat; oral; 8 mg/kg; single dose): 3.5 h
C[C@H]1[C@@H](O)O[C@@H]2O[C@@]3(C)CC[C@H]4[C@H](C)CC[C@@H]1[C@@]24OO3 — Tmax (male Sprague-Dawley rat; oral; 10 mg/kg): 0.75 h
CC[C@@H]([C@H](C)O)n1ncn(-c2ccc(N3CCN(c4ccc(OC[C@@H]5CO[C@@](Cn6cncn6)(c6ccc(F)cc6F)C5)cc4)CC3)cc2)c1=O — Tmax (Sprague-Dawley rat; oral; 40 mg/kg): 3.05 h
CONC(=O)c1cccc2c1cc(C)n2-c1nc2c(c(NCc3ccccc3)n1)CCCN2 — Tmax (male Sprague-Dawley rat; oral; 10 mg/kg; single dose): 0.25 h
CCN(CC)Cc1ccc2cc(COC(=O)Nc3ccc(C(=O)NO)cc3)ccc2c1 — Tmax (male Sprague-Dawley rat; oral; 10 mg/kg): ~1.72 h
CN(C)C(=O)c1cc2cnc(Nc3ccc(N4CCNCC4)cn3)nc2n1C1CCCC1 — Tmax (male Sprague-Dawley rat; intraperitoneal; 100 mg/kg): 0.5 h
CCCCCCCCCC(=O)N[C@@H](Cc1c[nH]c2ccccc12)C(=O)N[C@H](CC(N)=O)C(=O)N[C@@H](CC(=O)O)C(=O)N[C@@H]1C(=O)NCC(=O)N[C@@H](CCCN)C(=O)N[C@@H](CC(=O)O)C(=O)N[C@H](C)C(=O)N[C@@H](CC(=O)O)C(=O)NCC(=O)N[C@H](CO)C(=O)N[C@@H]([C@H](C)CC(=O)O)C(=O)N[C@@H](CC(=O)c2ccccc2N)C(=O)O[C@@H]1C — Tmax (male Wistar rat; subcutaneous; 125 mg/kg; single dose): 5 h
COc1ccc(N(Cc2csc(-c3ccccc3)n2)C(=O)CCCCCC(=O)NO)cc1 — Tmax (female Sprague-Dawley rat; intravenous; 5 mg/kg): 0.08 h
CCCCC(=O)Nc1ccc(-c2ccc3ncn(CCC)c(=O)c3c2)cn1 — Tmax (male rat; oral; 10 mg/kg): 0.25 h
C1=C/COCc2cc(ccc2OCCN2CCCC2)Nc2nccc(n2)-c2cccc(c2)COC/1 — Tmax (male Sprague-Dawley rat; oral; 36 mg/kg): 8.67 h
C[C@@]12C[C@@]3(O)O[C@@H](O1)[C@]1(COC(=O)c4ccccc4)[C@H]3C[C@@]12O[C@@H]1O[C@H](CO)[C@@H](O)[C@H](O)[C@H]1O — Tmax (male Sprague-Dawley rat; oral; 80 mg/kg): 0.506 h
C=CC(=O)N1CCC[C@@H](n2nc(-c3ccc(Oc4ccccc4)cc3)c3c(N)ncnc32)C1 — Tmax (male Wistar rat; oral; 40 mg/kg): 2 h
C=CC(=O)N1CCC([C@@H]2CCNc3c(C(N)=O)c(-c4ccc(Oc5ccccc5)cc4)nn32)CC1 — Tmax (Sprague-Dawley rat; oral; 16 mg/kg): 1.5 h
COc1cc(-c2cc(C(C)=O)n3ccccc23)c(OC)cc1Cn1ccnc1 — Tmax (male Sprague-Dawley rat; oral; 5 mg/kg): 0.5 h
CCOc1c([C@H](C)n2nc(C)c3c(N)ncnc32)cc(Cl)c(F)c1[C@@H]1CNC(=O)C1 — Tmax (male Sprague-Dawley rat; oral; 2 mg/kg; single dose): ~2.42 h
O=C1CCC(N2Cc3cc(C4CCN(Cc5ccccc5)CC4)ccc3C2=O)C(=O)N1 (centres unmarked) — Tmax (male Sprague-Dawley rat; intravenous; 1 mg/kg): 0.14 h
